# Screens as filed in PubChem.
# Shown are actives, neighbours in structure and some others; about 3.9% of the full set was active somewhere.
# 697 NFkB inh = lowers PMA/ionomycin-induced NF-kB signal in 697 B cells; 697 B-cell NF-kB luciferase reporter, 16 h; inhibition, % at 4 µM; hit rate 0.33% among 330,000; in the data active means inhibition above about 35%
# CHOP UPR activ = activators of apoptotic arm of unfolded protein response (CHOP) | CHO-CHOP luciferase reporter, UPR activation, luminescence; percent of tunicamycin response over DMSO baseline | activation, % at 10 µM | hit rate 0.34% among 330,000 | AID 449763;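 active means at 10 µM dose, activation of 40% or more, normalized to positive control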
#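 Assay system: CHO cells with stable CHOP pathway luciferase reporter; Buffer or medium: F12 plus 10% serum; Times: 16-18 h cell attachment, then 6 h compound exposure, 37 °C; Signal: luciferase luminescence; Read-out basis: percent activation relative to tunicamycin control; Control set: tunicamycin high control, DMSO low control.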
# UPR XBP1 act = adaptive UPR (XBP1) activation; hit rate 0.33% among 330,000; activation, % at 20 µM; CHO-XBP1 luciferase reporter, IRE1-XBP1 UPR activation, luminescence; percent of tunicamycin response, DMSO as zero;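 active means versus positive control, 20 µM dose yields 30% or more activation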
#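 Test system: CHO-XBP1 luciferase reporter cells | Buffer or medium: Serum-containing F12 medium, 10% FBS | Schedule: 6 h compound exposure at 37 °C, 5% CO2 | Detection: Steady-Glo luciferase glow luminescence, 10 min after reagent addition | Read-out basis: Activation, % of tunicamycin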
# Jurkat NFkB inh = lowers PMA/ionomycin-induced NF-kB signal in Jurkat cells | PMA/ionomycin-induced NF-kB luciferase reporter, luminescence | inhibition, % at 4 µM | hit rate 0.53% among 330,000 | AID 435003; in the data active means inhibition above about 50%
# Gli-Sufu antag = Gli-Sufu pathway antagonism; hit rate 0.74% among 340,000; Sufu-KO-LIGHT fibroblasts, Gli luciferase reporter luminescence; inhibition, % at 5 µM; AID 588413;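 active means inhibition above about 55%, limit read from the data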
# CHOP inhibitor = blocks CHOP induction under ER stress. CHO-K1 CHOP-promoter luciferase, tunicamycin-induced, 15-18 h. hit rate 3.8% among 220,000. inhibition, % at 10 µM. AID 2732;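 active means compounds that reduced the stress-induced luciferase reporter signal by more than about 70% of percent inhibition, limit read from the data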
# Hits are given with their value; i = inactive; nt = no result shown.
SMILES,697 NFkB inh,CHOP UPR activ,UPR XBP1 act,Jurkat NFkB inh,Gli-Sufu antag,CHOP inhibitor
Cc1cc(NC(=O)Nc2cccc(C(F)(F)F)c2)no1,i,i,i,i,i,93
N#Cc1nc(COc2ccc(Cl)cc2)oc1NCc1ccc2c(c1)OCO2,i,i,i,i,i,73
COC(=O)c1ccc(Cn2c(C)cc(C)[n+]2C)o1,i,i,i,i,i,73
O=c1cc(N=Nc2ccc(Cl)cc2)[nH]c(=O)[nH]1,nt,nt,nt,nt,nt,105.2
Cc1ccc(N(CC(=O)NC2CCCCC2)C(=O)CCC(=O)Nc2nccs2)cc1,i,i,i,i,i,nt
O=C(Nc1ccc(C(F)(F)F)cc1)c1csc(-c2ccncc2)n1,i,i,i,i,i,i
Cc1cccc(Nc2nc(N)c([N+](=O)[O-])c(N3CC(C)OC(C)C3)n2)c1 (centres undefined),i,i,i,i,i,nt
CC(C)(C)OC(=O)N1CCC(c2c(C(=O)N3CCN(C(=O)c4ccco4)CC3)cnn2-c2cccc(Cl)c2)CC1,i,i,i,i,i,nt
CCOc1ccccc1NC(=O)C(=O)/C=C(\O)c1cc(OC)ccc1OC,i,i,i,i,i,95.3
Cc1ccc(N(CC(=O)Nc2cc(C)cc(C)c2)S(=O)(=O)c2c(C)noc2C)cc1,i,i,i,i,68,nt
Cc1cc(C)c(O)c(-c2cc(C(=O)Nc3cccnc3)[nH]n2)c1,i,i,i,i,i,i
COc1cccc(CNC(=O)CSc2nnc3c(n2)[nH]c2ccccc23)c1,i,i,i,i,i,nt
Cc1ccc(S(=O)(=O)N(C(=N)N)c2nc(N(C)C)nc(N(C)C)n2)cc1,i,i,i,i,nt,nt
Cc1cc(C)c(C(=O)c2cccs2)c(C)c1,nt,nt,nt,nt,i,nt
CCCCCCCCNC(=O)/C(C#N)=C/c1ccccc1[N+](=O)[O-],i,i,i,i,i,94
CCOc1ccc(-c2csc(NNC3=NCCCCC3)n2)cc1,i,i,i,i,i,75
O=P(OC1CCCCC1)(OC1CCCCC1)C(O)c1c(Cl)cccc1Cl (centres undefined),i,i,i,i,i,84
O=C(Nc1ccc(S(=O)(=O)N2CCCC2)cc1)c1cc(F)c(F)cc1Cl,i,i,i,i,i,nt
Fc1ccccc1N1CCN(Cc2nc(-c3ccccc3)no2)CC1,i,i,i,i,i,86.3
CCOC(=O)c1nnn(-c2nonc2N)c1CN(C)Cc1ccccc1,i,i,i,i,i,81.3
COC(=O)c1cc2c(s1)-c1ccccc1CC2,i,i,i,i,i,91
CCN(CC(=O)Nc1ccc(NC(C)=O)cc1)C(=O)c1cn(-c2ccccc2)nc1-c1cccs1,i,i,i,i,i,nt
CCOC(=O)C[N+](C)(C)CCOC1CC2CCC1(C)C2(C)C (centres undefined),i,i,i,i,i,i
Cc1cc(N2CCN(C(=O)c3ccco3)CC2)n2nc(-c3cccc(Cl)c3)cc2n1,i,i,i,i,i,96
CCCc1ccc(OCc2ccc(C(=O)N3CCN(c4ccccn4)CC3)o2)c(OC)c1,i,i,i,i,i,79
SMILES,697 NFkB inh,CHOP UPR activ,UPR XBP1 act,Jurkat NFkB inh,Gli-Sufu antag,CHOP inhibitor
Cc1ccc(NC(=O)c2ccc(F)cc2F)cc1,i,i,i,i,i,nt
Cc1ccc(S(=O)(=O)Nc2ccc(O)c3cccnc23)cc1,i,i,i,i,i,nt
CC(C)(C)OC(=O)N(Cc1ccccc1)Cc1ccc(OCc2cccc(NC(=O)C3CC3)c2)cc1,nt,nt,nt,nt,i,nt
CC1(C)CC(=O)C(C2C3=C(CC(C)(C)CC3=O)Oc3ccc4ccccc4c32)C(=O)C1 (centres undefined),i,i,i,i,i,76.8
COc1cccc(NC(=O)Nc2ccc(C)c(Cl)c2)c1,i,i,i,i,i,87.8
O=C(CN1CCOCC1)Nc1nc(-c2ccc3c(c2)CCN3S(=O)(=O)c2ccccc2)cs1,i,i,i,i,i,i
CCOc1ccc(-c2nc(CSCC(=O)N3CCN(c4cccc(OC)c4)CC3)c(C)o2)cc1,i,i,i,i,i,74
Cc1ccc(NC(=O)c2cc(N(C)C)ccc2[P+](=O)O)cc1,i,i,i,i,i,91
COc1ccccc1C(=O)Oc1cc(N)n(S(=O)(=O)c2ccc(C)cc2)n1,i,i,i,i,i,79
COc1ccc(-n2ncc3c(NCc4cccnc4)ncnc32)cc1,i,i,i,i,i,nt
CCc1ccc(N(C(=O)c2snc(C(N)=O)c2N)C(C(=O)NCCC(C)C)c2c[nH]c3ccccc23)cc1 (centres undefined),i,i,i,i,i,86.5
